Experimental data reported in the EternaBench riboswitch data.

System: MS2 coat protein
Test: apparent Kd, MS2 coat protein; higher = weaker binding; RNA-MaP array; FMN 200 µM where present
Summary of the method: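 Stalled E. coli RNA polymerase transcribed each design on Illumina sequencing-chip clusters. The clusters were titrated with SNAP-549-labelled MS2 coat protein, starting at 0.7 or 1.5 nM and doubling up to 3 µM, first without ligand and then with constant ligand, in 100 mM Tris-HCl pH 7.5, 80 mM KCl, 4 mM MgCl2, BSA, DTT, yeast tRNA and Tween-20. Green signal was normalised to red-channel RNA signal and to the control-cluster median Fmax. The apparent Kd is the median of filtered binding-curve fits made for each cluster.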

[1] = designed as: OFF switch for flavin mononucleotide, no ligand
[2] = ligand present: flavin mononucleotide, designed as: OFF switch for flavin mononucleotide
[3] = designed as: ON switch for flavin mononucleotide, no ligand
[4] = ligand present: flavin mononucleotide, designed as: ON switch for flavin mononucleotide

| Sequence | apparent Kd [1] | apparent Kd [2] | apparent Kd [3] | apparent Kd [4] |
| --- | --- | --- | --- | --- |
| AAGUAGGUAGGAUAUACAUGGAUAUACAUUCAUGUGGACCUACAUGAGGAUCACCCAUGUAGAAGGACCUAUAA | 40.4 nM | 58 nM |  |  |
| GGAUUACAUGAGGAUCACCCAUGUGAGGAUAUCGAUGUCCUCAGUCAAGUGCGGGACUCGAGAAGGCACUUGGA | 64.2 nM | 32 nM |  |  |
| AAGAGAAAAGCAGGAUAUCUAUUGGCUCCUUAACAUGAGGAUCACCCAUGUAGAGAAGGGCUAAGACCGACUCUUCGGAGUUGA | 7.07 nM | 20.6 nM |  |  |
| CGGGAAGUCGUAGGAUAUGGUGAUGUACAUGAGGAUCACCCAUGUCCGUCUUCUCUCACAAGAUGCCAGAAGGACGACUUCCGG |  |  | 766 nM | 103 nM |
| GCACAUGAUACAGGAUAUGUUUUUUAAUUUAUUAUGAGUUAUAUAUUAUUUACAGAAGGGUAUACAUGAGGAUCACCCAUGUGC | 40.9 nM | 31.4 nM |  |  |
| AAGAAGUGAGGAUAUACAUGAGGAUCACCCAUGUAAAGAAGAAGAGGAGAGAAUAAAGGUAGAAGGCACAAGAA | 45.8 nM | 46 nM |  |  |
| GGAUAGGACAGAGGAUAUACGUUCUAGAGAUACUAGCAAAAUUUCCUCACAUGAGGAUCACCCAUGUAGAAGGCUGUCCUAUCG | 15.1 nM | 282 nM |  |  |
| GCGGCUAGUGCAGGAUAUCGGCGCGUGUAGUGCCGAGAAGGGCACAUGAGGAUCACCCAUGUGAUCAAUCACUGCUAAGGCCGC | 5.26 nM | 5.4 nM |  |  |
| GUGUCUAACUAGAAGGCCGUAUGCAAAGCAUACGGAGGAUAUGGGUUCCGGAAACGGACAUGAGGAUCACCCAUGUGGCACAAA |  |  | 94.3 nM | 13.4 nM |
| UUAUUUAUGCAAGGAUAUCAAUUAUAUACAAAUCCAACAUGAGGAUCACCCAUGUUUUAUUUUUUUGAGAAGGUGUAUUGUCAG |  |  | 36.1 nM | 40.5 nM |
| AAAAUCGAAGGAUAUACAUAUCCUUUAGCGGCAAUGCCGCGACAUGAGGAUCACCCAUGUAGAAGGUCGUAAAA | 27.6 nM | 31.5 nM |  |  |
| UAUGAGCGAGGAUAUGCUUGGGACUGUCGGAAGGUGGCGGGACAUGAGGAUCACCCAUGUAGAAGGCGCGAGCG | 70.7 nM | 82.8 nM |  |  |
| UUAGAUUAUUGAGGAUAUGGAUAUUUUUAUUAACCAGAAGGCAAACUCAACAUGAGGAUCACCCAUGUAUAAAGGGUAUUAGUU | 95.6 nM | 92.7 nM |  |  |
| UUUUAACAUGAGGAUCACCCAUGUGAGGAUAUCGAAAUUUAUAUUUAUAUUAAUAAAUCGAGAAGGCACAUUUU | 117 nM | 117 nM |  |  |
| GCUACUACAUGAGGAUCACCCAUGUAUCCGUAGCGGGCCGCACAGGAUAUCAACCUCGGAAGAGGUGAGAAGGGUGAUACUCAU |  |  | 23.2 nM | 38.1 nM |
| CGAGUUUUUGAGAAGGCAUAUAAUAAGAUUUCCCAUGUUAACAUGAGGAUCACCCAUGUUUAGUAUGAGGAUAUCAGUAGGUCG | 5.79 nM | 5.8 nM |  |  |
| AGUGUCAUCGAGAAGGCCUCAACAUGAGGAUCACCCAUGUUGCAAAAUGGGAGGAUAUCAAAACUACAGCUACGUUUCGUAGCA |  |  | 69.1 nM | 9.44 nM |
| AAAAGACAUGAGGAUCACCCAUGUGAAAACAUACAAGGAUAUGUGUGGAAACCGUACUAUACAGAAGGUGUAUGUC |  |  | 34.8 nM | 20 nM |
| CAGUACUGAGGAUAUACAUGAGGAUCACCCAUGUGUUCCUGCUAGGAUAUUAGCAAAAGUAGAAGGCAGAAGGGAAUGUGCCUA | 6.93 nM | 6.73 nM |  |  |
| CUCCCAUGUGUAGGAUAUAGAAAACCGAAAUGGCUAGAAGGACACAUGAGGAUCACCCAUGUAACCUUAACUUAGUGUACCGGG | 53.3 nM | 124 nM |  |  |
| CGUGUUCCACAGAAGGCAUGGGACACAUGAGGAUCACCCAUGUCACUGAUGAGGAUAUGUAAAAGGAGCGAGGUGCAAGAAUAG |  |  | 158 nM | 23.7 nM |
| UACAUGUAAGGAUAUGUAAAAUCAAAACAAGAACGAUAAAGACAGAAGGUACAUGAGGAUCACCCAUGUGUCCC | 20.5 nM | 21.4 nM |  |  |
| GCGCUGCGAGGAUAUACAUGAGGAUCACCCAUGUGUCGGCAGCCAUGCUAGUACAAAUGUAGAAGGCGCGUAAA | 16.8 nM | 17.8 nM |  |  |
| GUUGUUUGAGGAUAUACAUGAGGAUCACCCAUGUGUGUCCAUACGCGUGAGUCUUCGUGUAGAAGGCGGGCGGC | 13.7 nM | 14.7 nM |  |  |
| UGCUACGUUUCGUAGCAGUGUCAUCGAGAAGGCCCUGACAUGAGGAUCACCCAUGUUGUUACAUGGGAGGAUAUCGAUGAUACG |  |  | 12 nM | 4.9 nM |
| ACCUCGUCAGGAUAUCCUAUUAAUUGUUUCAUAUUUACGAUGGAGAAGGGACAUGAGGAUCACCCAUGUUGGUC | 35.5 nM | 58 nM |  |  |
| CCGGAAGUAGAGGAUAUAGGAGUCGAUAGACUCCUAGAAGGCUAUACAUGAGGAUCACCCAUGUGUCCUACCGG | 19.6 nM | 31 nM |  |  |
| GAAGCAGAUCAGAAGGACAACGUAGUUUCUGGCUUGGUGGCCCUCGUUUGUAGGAUAUGAUCUAACAUGAGGAUCACCCAUGUG |  |  | 53.2 nM | 11.7 nM |

| Sequence | apparent Kd [1] | apparent Kd [2] | apparent Kd [3] | apparent Kd [4] |
| --- | --- | --- | --- | --- |
| GUCAGCUCGUGAGGAUAUACAACACUGCUUCGGCAGUGUAAUAAGAUCACAUGAGGAUCACCCAUGUAGAAGGCACGAGCUGAU | 12 nM | 250 nM |  |  |
| UUGGAGUUCGUAGGAUAUGUAGGAUAUUCCUACAUGAGGAUCACCCAUGUUGACAUGGAGGAAGGACAGAAGGACGAGCUCCAU |  |  | 206 nM | 225 nM |
| AAGGUGAGAGGAUAUACAUGAGGAUCACCCAUGUGUCGGCCCUCCACAUAUGCCUUGUGUAGAAGGCUCCCGAG | 14.6 nM | 22.3 nM |  |  |
| CUAUAUAAUGCCUCAUGUACAUGAGGAUCACCCAUGUUAACUUAGGAUAUAUUUAUAUUGAUAGAGUAGAAGGAAGUACUAUUU | 14.2 nM | 12.9 nM |  |  |
| CAUCAGGUACGAGGAUAUCCGCGAUCUCUUCGAGGAGAAGGCGUACAUGAGGAUCACCCAUGUGGGCGAGACAGACGAAGUCUG | 114 nM | 59.5 nM |  |  |
| CACGUCUGGAAACGGAGCGGCCAACAUGAGGAUCACCCAUGUGAGGAUAUGCCUACUAAAAGUAGGCAGAAGGCGCAAUUGGCA | 31.2 nM | 44.7 nM |  |  |
| CGUAUACAUGAGGAUCACCCAUGUAAGGAUAUGCUUUAUUAUUAUUAUUAUUAUUGUUGCAGAAGGUACAUUGC | 19 nM | 17.7 nM |  |  |
| CGUAGGAUCCAGAAGGCAUGUACAUGAGGAUCACCCAUGUCGAAAGACAUGAGGAUAUGGAUCCUACGAAAAGUGCGAAAGCAC |  |  | 56.4 nM | 6.15 nM |
| AUACGUGAGAAGGAUAUCACUCGCCAAAGGCGUUGAGAAGGUUUCACAUGAGGAUCACCCAUGUGCUCUUCUAG | 27.7 nM | 61.5 nM |  |  |
| GCGAUAUUGUAAGGAUAUACUCUGUGAUGAAGAGUAGAAGGUACUUACAUGAGGAUCACCCAUGUUUAACGAGAUACUAAUCGC |  |  | 16.6 nM | 13.1 nM |
| UUUUAGUCAGGAUAUACAUGAGGAUCACCCAUGUAAAAUUUUAGUUUAAUUUGAAUGUGUAGAAGGGACAUUUU | 24.7 nM | 22.9 nM |  |  |
| UCGUACUAGGGAGGAUAUGGGAAGAUACAUGAGGAUCACCCAUGUUUAAGAAUGCCGAGAGGCAACUAGAAGGCCCUAGUACCU |  |  | 391 nM | 19.1 nM |
| GAACGUGACAUGAGGAUCACCCAUGUUGCCUGAGCCAGGUCGUAGGAUAUCCUGAUGAUUAAUUUGGAGAAGGGCGACUGGGAA |  |  | 34.4 nM | 14.3 nM |
| AUUUAUGUCAUAGGAUAUAUAAAUAAAUUUAUAACAUGAGGAUCACCCAUGUACUUUAGUAUGAGGUAGAAGGAUGAUAAGAGU |  |  | 35.1 nM | 26.7 nM |
| CCCGCUGCUGUGAGGAUAUGCCUGUGGGUGCGUGGGUAGAAGGCACAUGAGGAUCACCCAUGUCCUGCGGCUCC | 366 nM | 244 nM |  |  |
| UACAUUAACAUGAGGAUCACCCAUGUUGGCCAGUCUCUCACCAGAAGGCACGUAGAGUACAACAGUGAGGAUAUGGGUGACAUA |  |  | 139 nM | 86.1 nM |
| CCUUUGAAGAUCCUAAAUUUCGACAUGAGGAUCACCCAUGUGCAGGAUAUCGUGCCAGUGAUGUACGAGAAGGGCAGACUCUGC | 54.3 nM | 58 nM |  |  |
| GUGAAGUAAGGAUAUACAUGAGGAUCACCCAUGUGGAGGAAGGUGAUGGGAGUAGGUAGUAGAAGGUACGAGGA | 140 nM | 128 nM |  |  |
| AAACAGGGAGGAUAUACAUAGAUCGUCUAACCUAAUUGGUCACAUGAGGAUCACCCAUGUAGAAGGCCCUUAGG | 24.6 nM | 144 nM |  |  |
| UGCAGACGAGGAUAUGAUUAAUAAUACAUGAGGAUCACCCAUGUAAUACUGAUCUAUGGAUCAGAAGGCGUCUGCU | 17.3 nM | 14.6 nM |  |  |
| GUGGUGGGUUGAGGAUAUUGGUUGUCGUUGUCCCACAUGAGGAUCACCCAUGUGGGUUGUGGUUUUGAGAAGGUUGGUUGCUGG |  |  | 18.1 nM | 15.9 nM |
| UGUUACUAGUAAGGAUAUACUAGCGAUAAGCUAGUAGAAGGUACAGUCUUUUGUAUAUCAUGUUUACAUGAGGAUCACCCAUGU |  |  | 9.09 nM | 7.49 nM |
| AAACACGGACAUGAGGAUCACCCAUGUGGCGAAAGCCUAACUAGAAGGCAGUAUGCAAAGCAUUCUGAGGAUAUGGGUUCCGUG |  |  | 188 nM | 18.1 nM |
| CUGGACGUCGUAGGAUAUGUAGGAUAUUCCUACAUGAGGAUCACCCAUGUUGACAUGGAAGAAGGACAGAAGGACGAUGUCCAU |  |  | 229 nM | 4.55 nM |
| CUCAGCUCGUCAGGAUAUACGUCACUGCUUCGGCAGUGUGGUAAGAUCACAUGAGGAUCACCCAUGUAGAAGGGACGAGCUGAG | 11.5 nM | 245 nM |  |  |
| AAGGUACGAGGAUAUACAUAGAUACAGACACAUGUGCAUGUACAUGAGGAUCACCCAUGUAGAAGGCGUAUAUA | 30.2 nM | 110 nM |  |  |
| ACGCCCUGAGGAUAUCUUAUCCCGUACAUGAGGAUCACCCAUGUUCUCCUCCGGGCUCCGAGAGAAGGCAGGCCCA | 26.7 nM | 37 nM |  |  |
